Assay results as given in ChEMBL document CHEMBL3272032, “Antifolate studies. Activities of 40 potential antimalarial compounds against sensitive and chlorguanide triazine resistant strains of folate-requiring bacteria and Escherichia coli” (J Med Chem, 1977).
Active and inactive are the calls of the source. The calls are words filed in the database; no cut-off is given here.

Assays:
Escherichia coli [1] = test: Antibacterial activity against sensitive Escherichia coli ATCC 10536 assessed as reduction in growth in presence of p-aminobenzoic acid; assay type: functional, organism-based
How it was run: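 Reversal test. Drug inhibition was challenged with PABA in Sahyun et al. medium plus 0.6% acid-hydrolyzed casein. Growth read as turbidity on a Klett-Summerson colorimeter. Scored as reversal or nonreversal of the drug inhibition.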

[2] = Antibacterial activity against sensitive Pediococcus cerevisiae ATCC 808 assessed as reduction; assay type: functional
How it was run: (§1)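 P. cerevisiae grown with folinic acid at 0.001 μg/ml in the earlier-described medium. Turbidity read on a Klett-Summerson colorimeter. IC50 is the micromolar concentration reducing growth to 50% of control. Top concentration was 1000 μg/ml, or 100 μg/ml when supply was limited.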

Lacticaseibacillus casei [3] = test: Antibacterial activity against sensitive Lactobacillus casei ATCC 7469 assessed as reduction in growth in presence of 0.001 ug/ml folic acid; assay type: functional, organism-based
How it was run: (§2)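 Folate-requiring strains in the medium of the earlier assay method. Folic acid was 0.002 μg/ml for S. faecium and 0.001 μg/ml for L. casei. Turbidity read on a Klett-Summerson colorimeter. IC50 is the micromolar concentration reducing growth to 50% of control. Top concentration was 1000 μg/ml, or 100 μg/ml if supply was limited.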

Enterococcus faecium [4] = test: Antibacterial activity against sensitive Streptococcus faecium ATCC 8043 assessed as reduction in growth; assay type: functional, organism-based
How it was run: (§3)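 Folate-requiring strains grown in medium with folic acid, 0.002 µg/ml for S. faecium and 0.001 µg/ml for L. casei; P. cerevisiae given folinic acid, 0.001 µg/ml. Resistant substrains came from serial transfer in rising chlorguanide triazine, and the most resistant were used. Compounds tested up to 1000 µg/ml, or 100 µg/ml when supply was limited. Growth read as Klett turbidity; IC50 is the µM concentration giving 50% growth inhibition.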

Escherichia coli [5] = test: Antibacterial activity against sensitive Escherichia coli ATCC 10536 assessed as reduction in growth; assay type: functional, organism-based
How it was run: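 Growth inhibition in Sahyun et al. medium plus 0.6% acid-hydrolyzed casein. Growth read as turbidity on a Klett-Summerson photoelectric colorimeter. IC50 is the micromolar concentration giving 50% growth inhibition. Top concentration was 1000 μg/ml, or 100 μg/ml when compound was limited.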

Enterococcus faecium [6] = test: Fold increase in resistance, ratio of IC50 for chlorguanide triazine-resistant Streptococcus faecium ATCC 8043 to IC50 for sensitive Streptococcus faecium ATCC 8043; assay type: functional
How it was run: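 Resistant S. faecium substrain raised by serial transfer in increasing chlorguanide triazine. IC50 (µM, 50% growth inhibition by turbidity) was found for resistant and parent strains in folic acid (0.002 µg/ml) medium. Fold increase taken as IC50 resistant / IC50 sensitive.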

Pediococcus [7] = test: Fold increase in resistance, ratio of IC50 for chlorguanide triazine-resistant Pediococcus cerevisiae ATCC 808 to IC50 for sensitive Pediococcus cerevisiae ATCC 808; assay type: functional
How it was run: (§4)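 Resistant substrains were made by serial transfer in rising concentrations of cycloguanil, and the most resistant isolate of each organism was used. Both strains were assayed turbidimetrically under identical conditions. FIR = IC50 of the resistant strain divided by IC50 of the sensitive parent.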

Lacticaseibacillus casei [8] = test: Fold increase in resistance, ratio of IC50 for chlorguanide triazine-resistant Lactobacillus casei ATCC 7469 to IC50 for sensitive Lactobacillus casei ATCC 7469; assay type: functional; how it was run: as §4
Enterococcus faecium [9] = test: Antibacterial activity against chlorguanide triazine-resistant Streptococcus faecium ATCC 8043 assessed as reduction in growth; assay type: functional, organism-based; how it was run: as §3
Lacticaseibacillus casei [10] = test: Antibacterial activity against sensitive Lactobacillus casei ATCC 7469 assessed as reduction; assay type: functional, organism-based; how it was run: as §3
Enterococcus faecium [11] = test: Antibacterial activity against sensitive Streptococcus faecium ATCC 8043 assessed as reduction in growth in presence of 0.002 ug/ml folic acid; assay type: functional, organism-based; how it was run: as §2
[12] = Antibacterial activity against chlorguanide triazine-resistant Pediococcus cerevisiae ATCC 808 assessed as reduction in growth; assay type: functional; how it was run: as §3
Lacticaseibacillus casei [13] = test: Antibacterial activity against chlorguanide triazine-resistant Lactobacillus casei ATCC 7469 assessed as reduction in growth; assay type: functional, organism-based; how it was run: as §3
Pediococcus [14] = test: Antibacterial activity against sensitive Pediococcus cerevisiae ATCC 808 assessed as reduction in growth in presence of 0.001 ug/ml folinic acid; assay type: functional; how it was run: as §1
Plasmodium berghei [15] = test: Antimalarial activity against Plasmodium berghei infected in sc dosed mouse assessed as active dose required to increase of 100% in mean survival time; assay type: functional; conditions: read-out: MED
How it was run: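 Mice received a standard blood-induced P. berghei inoculum and were then treated with one subcutaneous dose of compound suspended in peanut oil. The minimum active dose is the lowest dose that raised mean survival time by 100%.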

Enterococcus faecium [16] = test: Antibacterial activity against chlorguanide triazine-resistant Streptococcus faecium ATCC 8043 assessed as reduction in growth in presence of 0.002 ug/ml folic acid; assay type: functional, organism-based; how it was run: as §3
Plasmodium berghei [17] = test: Antimalarial activity against Plasmodium berghei infected in sc dosed mouse assessed as dose required to survivors for period of 60 days; assay type: functional
How it was run: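 Mice infected with a blood-induced P. berghei inoculum were given one subcutaneous dose in peanut oil. Survivors at 60 days counted as cured. The minimum curative dose is the lowest dose that cured any mouse.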

Lacticaseibacillus casei [18] = test: Antibacterial activity against chlorguanide triazine-resistant Lactobacillus casei ATCC 7469 assessed as reduction in growth in presence of 0.001 ug/ml folic acid; assay type: functional, organism-based; how it was run: as §3

SMILES | inhibition (Escherichia coli [1]) | IC50 [2] | inhibition (Lacticaseibacillus casei [3]) | IC50 (Enterococcus faecium [4]) | IC50 (Escherichia coli [5]) | Ratio IC50 (Enterococcus faecium [6]) | Ratio IC50 (Pediococcus [7]) | Ratio IC50 (Lacticaseibacillus casei [8]) | IC50 (Enterococcus faecium [9]) | IC50 (Lacticaseibacillus casei [10]) | inhibition (Enterococcus faecium [11]) | IC50 [12] | IC50 (Lacticaseibacillus casei [13]) | inhibition (Pediococcus [14]) | minimal effective dose (Plasmodium berghei [15]) | inhibition (Enterococcus faecium [16]) | MCD (Plasmodium berghei [17]) | inhibition (Lacticaseibacillus casei [18])
CCN(CC)CCNc1nc(Nc2ccc(Cl)c(Cl)c2)nc2ccccc12 | Active | 6.5 µM | Active | 31 µM | 11 µM | 2 | 1 | 0.4 | 61 µM | 12 µM | Active | 8.2 µM | 5 µM | Active | – | – | – | –
Nc1nc(=O)c2c([nH]1)NCC(CCNc1ccc(C(=O)[O-])cc1)N2.[Na+] (configuration not stated) | – | > 2900 µM | inactive | 0.009 µM | – | 800 | – | 0.03 | 7.2 µM | 6 µM | inactive | – | 0.2 µM | – | > 640 mg/kg | inactive | >640 mg/kg | inactive
Nc1nc(N)c2c(ccc3cc(Br)ccc32)n1 | Active | 0.04 µM | inactive | 0.006 µM | 4.8 µM | 117 | 7.5 | 0.06 | 0.7 µM | 1 µM | inactive | 0.3 µM | 0.06 µM | inactive | 640 mg/kg | inactive | >640 mg/kg | inactive
CCOC(=O)c1cnc(S)nc1O | – | > 5000 µM | Active | > 5000 µM | > 5000 µM | – | – | 0.19 | > 5000 µM | 3000 µM | – | – | 574 µM | – | 40 mg/kg | – | 320 mg/kg | –
NC1(C(=O)O)CCCC1 [CYCLOLEUCINE] | – | > 7700 µM | – | > 7700 µM | > 7700 µM | – | – | – | > 7700 µM | > 7700 µM | – | – | > 7700 µM | – | > 640 mg/kg | – | >640 mg/kg | –
O=C(NO)c1ccc(C(=O)NO)cc1 | – | > 5000 µM | Active | 1700 µM | > 5000 µM | 3 | – | 1 | > 5000 µM | 2600 µM | Active | – | 3000 µM | – | 320 mg/kg | Active | 640 mg/kg | Active
Nc1ccc(S(=O)(=O)Nc2nccs2)cc1 [SULFATHIAZOLE] | inactive | > 3900 µM | – | > 3900 µM | 7.8 µM | – | – | – | > 3900 µM | > 3900 µM | – | – | > 3900 µM | – | 40 mg/kg | – | 160 mg/kg | –
Nc1ccc(S(=O)(=O)c2ccc(N)cc2)cc1 [DAPSONE] | inactive | 105 µM | Active | > 4000 µM | 137 µM | – | >4 | 0.24 | > 4000 µM | 314 µM | – | > 400 µM | 75 µM | Active | 20 mg/kg | – | 40 mg/kg | –
CCc1ccc(N2C(N)=NC(N)=NC2(C)C)cc1 | Active | 42.6 µM | inactive | 0.036 µM | 1900 µM | >9700 | >8 | 11 | > 350 µM | 27.3 µM | inactive | > 355 µM | 291 µM | inactive | 320 mg/kg | – | >640 mg/kg | inactive
CCN(CC)CCCC(C)Nc1ccnc2cc(Cl)ccc12 (configuration not stated) [CHLOROQUINE] | – | 2500 µM | Active | 6600 µM | – | 1 | 1 | 1 | 7500 µM | 6400 µM | Active | 2500 µM | 6000 µM | Active | 20 mg/kg | – | 80 mg/kg | –
COc1cc(NC(C)CCCN)c2ncccc2c1 (configuration not stated) [PRIMAQUINE] | – | 580 µM | Active | 1200 µM | – | 3 | 1 | 2 | 3000 µM | 630 µM | Active | 540 µM | 1300 µM | Active | 40 mg/kg | – | 160 mg/kg | –
COc1nccnc1NS(=O)(=O)c1ccc(N)cc1 [SULFALENE] | inactive | > 3600 µM | – | > 3600 µM | 13.5 µM | – | – | 1 | > 3600 µM | 8200 µM | – | – | 8200 µM | – | 40 mg/kg | – | 160 mg/kg | –
CC1(C)N=C(N)N=C(N)N1OCc1ccc(Cl)c(Cl)c1 [CLOCIGUANIL] | Active | 0.14 µM | inactive | 0.0009 µM | 7 µM | 3800 | 59 | 54 | 3.4 µM | 0.057 µM | inactive | 8.2 µM | 3.1 µM | inactive | 2.5 mg/kg | – | 20 mg/kg | –
CCN(CC)CCNc1nc(C(Cl)(Cl)Cl)nc2cc(Cl)ccc12 | Active | 32 µM | Active | 76 µM | 50 µM | 0.9 | 1 | 0.27 | 67 µM | 30 µM | Active | 35 µM | 8 µM | Active | 160 mg/kg | – | 320 mg/kg | –
Nc1ccc(S(=O)(=O)Nc2ncccn2)cc1 [SULFADIAZINE] | inactive | > 4000 µM | – | > 4000 µM | 12 µM | – | – | – | > 4000 µM | > 4000 µM | – | – | > 4000 µM | – | 160 mg/kg | – | 640 mg/kg | –
Cc1ccccc1-c1nc2c(N)nc(N)nc2nc1N | Active | 8.5 µM | inactive | 1.1 µM | 209 µM | 113 | 5 | 0.03 | 124 µM | 68 µM | inactive | 44 µM | 1.9 µM | inactive | 40 mg/kg | – | 320 mg/kg | –
